Experimental data gathered from unrelated publications.
Compare with care: the assays were run in different laboratories.
CDK19 with cyclin C: Cyclin-dependent kinase 19, with cyclin C (CDK19, Homo sapiens, UniProt Q9BWU1)
CDK19: Cyclin-dependent kinase 19 (CDK19, Homo sapiens, UniProt Q9BWU1)

Structure (SMILES)	target	test	setting	quantity	value
O=C(Nc1cnn(-c2csc(C(=O)NC3COC3)c2)c1)Nc1c(F)cccc1Cl	CDK19 with cyclin C	enzyme activity, inhibitor	5 µM	remaining activity	96.2%
C[C@@H]1CCN(c2nccc(-c3cnn4ncccc34)n2)C1	CDK19	binding	1 µM	remaining binding	97%
CC(C)(C)c1nc2c(s1)c1nc(N)ncc1c1ccc(NS(=O)(=O)c3c(F)cccc3F)c(F)c12	CDK19 with cyclin C	enzyme activity, inhibitor, radiometric	1 µM	remaining activity	98%
Cc1sc(C(=O)NC2COC2)cc1-n1cc(NC(=O)Nc2c(F)cccc2Cl)cn1	CDK19 with cyclin C	enzyme activity, inhibitor	10 µM	remaining activity	98.1%
CC(C)(C)c1nc(-c2cccc(NS(=O)(=O)c3c(F)cccc3F)c2F)c(-c2ccnc(N)n2)s1	CDK19 with cyclin C	enzyme activity, inhibitor, radiometric	1 µM	remaining activity	94%
C[C@@H]1CN(c2ccc3ncc(-c4ccc5[nH]nc(C6CC6)c5c4)n3n2)C[C@H](C)O1	CDK19	binding, competition with immobilised ligand	0.5 µM	remaining binding	13%
CN1CCN(C(=O)c2ccc3cc(CCNc4ccnc5ccc(C#N)cc45)ccc3c2)CC1	CDK19	binding, competition with immobilised ligand	2 µM	inhibition	> 85%
F[C@@H]1CCN(c2nccc(-c3cnn4ncccc34)n2)C1	CDK19	binding	1 µM	remaining binding	100%
Cc1ccc(C(=O)Nc2ccc(CN3CCN(C)CC3)c(C(F)(F)F)c2)cc1C#Cc1cnc2cccnn12	CDK19	enzyme activity, inhibitor	23.5 nM	remaining activity	31%
